≈ marks a conversion by molar mass, not a printed value.
Legend:
Cytochrome P450 2C19 = Cytochrome P450 2C19 (Homo sapiens, UniProt P33261); assay: Inhibition of CYP2C19 in human liver microsomes using (S)-(+)-mephenytoin as substrate incubated for 30 mins by LC-MS/MS analysis; assay type: ADME
Histone deacetylase 5 = Histone deacetylase 5 (Homo sapiens, UniProt Q9UQL6); assay: Inhibition of HDAC5 (unknown origin) using Boc Lys(TFA) as substrate by fluorogenic assay
Summary of the method: (§1)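 Biochemical HDAC isoform assay with the artificial fluorogenic substrate Boc-Lys-(TFA)-AMC, which is specific to class IIa enzymes and HDAC8. IC50 taken as the geometric mean of three experiments.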

[1] = molecular target: Histone deacetylase 3/Nuclear receptor corepressor 1 (HDAC3/NCoR1) (Homo sapiens); assay: Inhibition of HDAC3/NCOR1 (unknown origin) using Boc-Lys(Ac) as substrate by fluorogenic assay
[2] = Toxicity in CBAxC57BL/6J mouse assessed as effect on touch escape at 10 to 100 mg/kg, po bid for 14.5 days; assay type: organism-based; conditions: in vivo, 348 h, dose 10-100 mg/kg, time 14.5 day
Summary of the method: (§2)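 R6/2 HD mice and wild-type littermates, male and female, were dosed orally b.i.d. at 10, 30 or 100 mg/kg or with vehicle for 14.5 days. Vehicle was 10% (w/v) hydroxypropyl-β-cyclodextrin in 50 mM citrate buffer. Body weight, body temperature, passive observations and active manipulation scores were recorded. Blood and brain were collected 2 h after the final dose.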

[3] = molecular target: Muscarinic acetylcholine receptor M4 (Homo sapiens) (UniProt P08173); assay: Displacement of [3H]4-DAMP from human recombinant M4 receptor at 10 uM incubated for 1 hr by radiometric scintillation counting analysis
Summary of the method: (§3)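 Broad selectivity panel of binding, cellular, functional and enzymatic assays run by a contract lab. Each test was done at a single 10 μM concentration and reported as percent inhibition.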

[4] = molecular target: Muscarinic acetylcholine receptor M3 (Homo sapiens, UniProt P20309); assay: Displacement of [3H]4-DAMP from human recombinant M3 receptor at 10 uM incubated for 1 hr by radiometric scintillation counting analysis; summary of the method: as §3
[5] = Inhibition of Class 2b HDAC in human HEK293 cells using alpha-tubulin as substrate by fluorogenic assay; assay type: cell-based
[6] = molecular target: Muscarinic acetylcholine receptor M5 (Homo sapiens) (UniProt P08912); assay: Displacement of [3H]4-DAMP from human recombinant M5 receptor at 10 uM incubated for 1 hr by radiometric scintillation counting analysis; summary of the method: as §3
[7] = Unbound fraction in mouse brain; assay type: ADME, tissue-based
Summary of the method: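 Unbound fraction measured in mouse brain homogenate.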

Histone deacetylase 8 = molecular target: T1, Histone deacetylase 8 (Homo sapiens, UniProt Q9BY41); assay: Inhibition of HDAC8 (unknown origin) using Boc-Lys(TFA) as substrate by fluorogenic assay; summary of the method: as §1
T1 sequence (Q9BY41 whole entry): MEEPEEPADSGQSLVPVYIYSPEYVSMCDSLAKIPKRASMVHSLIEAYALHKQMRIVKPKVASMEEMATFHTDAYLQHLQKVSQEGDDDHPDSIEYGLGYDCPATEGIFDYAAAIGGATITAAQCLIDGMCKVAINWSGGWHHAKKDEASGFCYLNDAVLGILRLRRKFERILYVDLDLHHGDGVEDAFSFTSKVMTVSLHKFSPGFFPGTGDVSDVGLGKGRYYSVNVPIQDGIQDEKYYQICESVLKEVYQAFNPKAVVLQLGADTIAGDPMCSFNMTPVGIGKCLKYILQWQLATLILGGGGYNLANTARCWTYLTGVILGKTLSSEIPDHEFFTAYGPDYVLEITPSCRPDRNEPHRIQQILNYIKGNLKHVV

[8] = In vivo inhibition of Class 1 HDAC in CBAxC57BL/6J mouse brain assessed as increase in H4K12 acetylation at 30 to 100 mg/kg, po bid for 14.5 days by dot blot technique; assay type: organism-based; conditions: 348 h, dose 30-100 mg/kg, time 14.5 day
Summary of the method: (§4)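 R6/2 and wild-type littermate mice of both sexes were dosed orally b.i.d. for 14.5 days with 10, 30 or 100 mg/kg or vehicle (10% w/v hydroxypropyl-β-cyclodextrin in 50 mM citrate buffer). Half-brains were collected 2 h after the last dose. Dot blots measured global and H4K12 acetylation; Western blots measured H3, H4 and tubulin acetylation. Genotypes were pooled.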

[9] = Kinetic solubility of the compound; assay type: physicochemical; conditions: read-out: Kinetic_solubility
Histone deacetylase 4 = Histone deacetylase 4 (Homo sapiens, UniProt P56524); assay: Inhibition of HDAC4 (unknown origin) using Boc Lys(TFA) as substrate by fluorogenic assay; summary of the method: as §1
Cytochrome P450 3A4 = Cytochrome P450 3A4 (Homo sapiens, UniProt P08684); assay: Inhibition of CYP3A4 in human liver microsomes using midazolam as substrate incubated for 15 mins by LC-MS/MS analysis; assay type: ADME
[10] = Toxicity in CBAxC57BL/6J mouse assessed as effect on flaccidity at 10 to 100 mg/kg, po bid for 14.5 days; assay type: organism-based; conditions: in vivo, 348 h, dose 10-100 mg/kg, time 14.5 day; summary of the method: as §2
[11] = Metabolic stability of the compound in mouse blood; assay type: ADME, tissue-based
[12] = Toxicity in CBAxC57BL/6J mouse assessed as effect on retropulsion at 10 to 100 mg/kg, po bid for 14.5 days; assay type: organism-based; conditions: in vivo, 348 h, dose 10-100 mg/kg, time 14.5 day; summary of the method: as §2
[13] = Toxicity in CBAxC57BL/6J mouse assessed as effect on shallow respiration at 10 to 100 mg/kg, po bid for 14.5 days; assay type: organism-based; conditions: in vivo, 348 h, dose 10-100 mg/kg, time 14.5 day; summary of the method: as §2
[14] = Metabolic stability of the compound in human plasma; assay type: ADME, cell-free
[15] = Toxicity in CBAxC57BL/6J mouse assessed as effect on stereotypy at 10 to 100 mg/kg, po bid for 14.5 days; assay type: organism-based; conditions: in vivo, 348 h, dose 10-100 mg/kg, time 14.5 day; summary of the method: as §2
[16] = molecular target: Sigma non-opioid intracellular receptor 1 (Homo sapiens) (UniProt Q99720); assay: Displacement of [3H](+)-pentazocine from human sigma1 receptor at 10 uM incubated for 120 mins by radiometric scintillation counting analysis; summary of the method: as §3
[17] = Inhibition of Class 1/2b HDAC in human Jurkat E6.1 cells using Boc-Lys-(Ac)-AMC as substrate by fluorogenic assay; assay type: cell-based
Summary of the method: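 Whole-cell assay in Jurkat E6.1 cells with artificial fluorogenic substrates: Boc-Lys-(TFA)-AMC for class IIa/HDAC8 activity, which in this line is mostly HDAC4, and Boc-Lys-(Ac)-AMC for class I/IIb activity. IC50 given as the geometric mean of three experiments.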

[18] = Toxicity in CBAxC57BL/6J mouse assessed as effect on provoked biting at 10 to 100 mg/kg, po bid for 14.5 days; assay type: organism-based; conditions: in vivo, 348 h, dose 10-100 mg/kg, time 14.5 day; summary of the method: as §2
[19] = Toxicity in CBAxC57BL/6J mouse assessed as effect on straub tail at 10 to 100 mg/kg, po bid for 14.5 days; assay type: organism-based; conditions: in vivo, 348 h, dose 10-100 mg/kg, time 14.5 day; summary of the method: as §2
[20] = In vivo inhibition of Class 1/2B HDAC in CBAxC57BL/6J mouse brain assessed as increase in global pan-acetylation at >=10 mg/kg, po bid for 14.5 days by dot blot technique; assay type: organism-based; conditions: 348 h, time 14.5 day; summary of the method: as §4
Cytochrome P450 2D6 = Cytochrome P450 2D6 (Homo sapiens, UniProt P10635); assay: Inhibition of CYP2D6 in human liver microsomes using dextromethorphan as substrate incubated for 15 mins by LC-MS/MS analysis; assay type: ADME
[21] = Toxicity in CBAxC57BL/6J mouse assessed as effect on seizure by tail at 10 to 100 mg/kg, po bid for 14.5 days; assay type: organism-based; conditions: in vivo, 348 h, dose 10-100 mg/kg, time 14.5 day; summary of the method: as §2

Muscarinic acetylcholine receptor M4 (Homo sapiens), sequence (P08173 whole entry): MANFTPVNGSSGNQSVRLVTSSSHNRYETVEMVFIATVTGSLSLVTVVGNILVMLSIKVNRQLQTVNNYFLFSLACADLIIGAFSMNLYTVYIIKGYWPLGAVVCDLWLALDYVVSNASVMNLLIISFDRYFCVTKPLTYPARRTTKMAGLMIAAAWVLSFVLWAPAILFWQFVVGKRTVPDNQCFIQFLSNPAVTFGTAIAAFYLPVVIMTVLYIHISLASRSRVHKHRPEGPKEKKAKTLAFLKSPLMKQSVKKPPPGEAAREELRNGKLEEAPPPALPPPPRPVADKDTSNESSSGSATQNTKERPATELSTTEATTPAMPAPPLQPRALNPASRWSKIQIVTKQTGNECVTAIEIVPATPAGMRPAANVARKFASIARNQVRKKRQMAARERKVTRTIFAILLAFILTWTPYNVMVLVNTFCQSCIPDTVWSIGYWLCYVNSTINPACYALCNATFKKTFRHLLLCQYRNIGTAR
Sigma non-opioid intracellular receptor 1 (Homo sapiens), sequence (Q99720 whole entry): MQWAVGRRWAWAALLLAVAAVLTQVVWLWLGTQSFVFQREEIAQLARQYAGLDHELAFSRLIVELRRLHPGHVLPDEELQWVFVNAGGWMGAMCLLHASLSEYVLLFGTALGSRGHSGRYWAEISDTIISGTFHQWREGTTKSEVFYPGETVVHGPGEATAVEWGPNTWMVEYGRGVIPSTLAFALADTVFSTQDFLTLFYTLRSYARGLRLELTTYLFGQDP
Histone deacetylase 4, sequence (P56524 whole entry): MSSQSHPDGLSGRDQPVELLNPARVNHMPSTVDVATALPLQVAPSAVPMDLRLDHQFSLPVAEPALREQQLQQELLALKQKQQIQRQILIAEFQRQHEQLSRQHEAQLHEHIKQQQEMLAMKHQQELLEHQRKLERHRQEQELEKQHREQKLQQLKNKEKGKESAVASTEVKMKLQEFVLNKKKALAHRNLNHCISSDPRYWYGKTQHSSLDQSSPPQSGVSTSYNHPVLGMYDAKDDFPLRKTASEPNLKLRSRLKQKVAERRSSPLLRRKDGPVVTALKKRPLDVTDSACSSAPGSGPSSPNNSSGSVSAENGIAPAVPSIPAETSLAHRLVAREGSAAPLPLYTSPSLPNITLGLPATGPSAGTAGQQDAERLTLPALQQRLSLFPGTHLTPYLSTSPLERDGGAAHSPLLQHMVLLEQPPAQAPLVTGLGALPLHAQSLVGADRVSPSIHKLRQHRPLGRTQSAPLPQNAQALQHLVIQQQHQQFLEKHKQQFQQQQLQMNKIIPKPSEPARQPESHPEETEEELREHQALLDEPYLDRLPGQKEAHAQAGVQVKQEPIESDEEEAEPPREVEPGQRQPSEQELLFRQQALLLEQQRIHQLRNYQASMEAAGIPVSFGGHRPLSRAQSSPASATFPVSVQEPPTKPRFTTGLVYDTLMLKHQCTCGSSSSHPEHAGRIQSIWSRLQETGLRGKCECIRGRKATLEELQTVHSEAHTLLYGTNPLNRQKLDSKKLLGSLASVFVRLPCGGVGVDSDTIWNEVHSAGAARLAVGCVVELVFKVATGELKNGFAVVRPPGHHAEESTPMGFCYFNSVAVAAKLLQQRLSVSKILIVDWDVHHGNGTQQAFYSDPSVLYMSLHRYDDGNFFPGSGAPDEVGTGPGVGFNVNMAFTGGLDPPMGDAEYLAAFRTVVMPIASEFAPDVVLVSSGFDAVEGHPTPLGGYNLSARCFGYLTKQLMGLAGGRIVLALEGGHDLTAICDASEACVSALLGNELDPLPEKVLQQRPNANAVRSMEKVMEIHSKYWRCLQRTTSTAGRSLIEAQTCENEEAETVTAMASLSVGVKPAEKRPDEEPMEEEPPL
Cytochrome P450 2C19, sequence (P33261 whole entry): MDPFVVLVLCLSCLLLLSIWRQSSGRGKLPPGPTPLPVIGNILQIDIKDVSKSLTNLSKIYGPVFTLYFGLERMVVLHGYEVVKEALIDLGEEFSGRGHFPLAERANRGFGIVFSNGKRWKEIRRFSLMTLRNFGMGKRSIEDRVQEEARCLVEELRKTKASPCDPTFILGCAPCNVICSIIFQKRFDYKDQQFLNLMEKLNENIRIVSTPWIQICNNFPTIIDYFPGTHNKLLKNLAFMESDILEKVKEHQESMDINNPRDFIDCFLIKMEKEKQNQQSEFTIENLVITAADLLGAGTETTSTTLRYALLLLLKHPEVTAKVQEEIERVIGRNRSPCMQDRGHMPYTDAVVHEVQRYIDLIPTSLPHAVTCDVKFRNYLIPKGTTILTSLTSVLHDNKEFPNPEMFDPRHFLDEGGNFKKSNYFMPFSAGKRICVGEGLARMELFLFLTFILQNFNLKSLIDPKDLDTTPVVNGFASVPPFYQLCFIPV
Cytochrome P450 2D6, sequence (P10635 whole entry): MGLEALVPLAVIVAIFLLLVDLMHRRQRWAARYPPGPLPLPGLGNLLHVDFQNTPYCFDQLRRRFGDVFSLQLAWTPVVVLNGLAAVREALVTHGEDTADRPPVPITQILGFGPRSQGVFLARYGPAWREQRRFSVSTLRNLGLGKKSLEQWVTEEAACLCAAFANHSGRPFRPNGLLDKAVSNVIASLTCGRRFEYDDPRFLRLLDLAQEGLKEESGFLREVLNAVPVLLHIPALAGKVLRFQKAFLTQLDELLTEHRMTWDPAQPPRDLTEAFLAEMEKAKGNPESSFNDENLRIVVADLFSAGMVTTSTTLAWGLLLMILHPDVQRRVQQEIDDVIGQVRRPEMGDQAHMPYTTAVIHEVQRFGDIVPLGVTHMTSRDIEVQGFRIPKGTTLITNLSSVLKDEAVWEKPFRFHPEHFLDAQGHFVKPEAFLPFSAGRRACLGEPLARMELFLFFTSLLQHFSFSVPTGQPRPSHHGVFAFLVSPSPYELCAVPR
Histone deacetylase 5, sequence (Q9UQL6 whole entry, canonical isoform): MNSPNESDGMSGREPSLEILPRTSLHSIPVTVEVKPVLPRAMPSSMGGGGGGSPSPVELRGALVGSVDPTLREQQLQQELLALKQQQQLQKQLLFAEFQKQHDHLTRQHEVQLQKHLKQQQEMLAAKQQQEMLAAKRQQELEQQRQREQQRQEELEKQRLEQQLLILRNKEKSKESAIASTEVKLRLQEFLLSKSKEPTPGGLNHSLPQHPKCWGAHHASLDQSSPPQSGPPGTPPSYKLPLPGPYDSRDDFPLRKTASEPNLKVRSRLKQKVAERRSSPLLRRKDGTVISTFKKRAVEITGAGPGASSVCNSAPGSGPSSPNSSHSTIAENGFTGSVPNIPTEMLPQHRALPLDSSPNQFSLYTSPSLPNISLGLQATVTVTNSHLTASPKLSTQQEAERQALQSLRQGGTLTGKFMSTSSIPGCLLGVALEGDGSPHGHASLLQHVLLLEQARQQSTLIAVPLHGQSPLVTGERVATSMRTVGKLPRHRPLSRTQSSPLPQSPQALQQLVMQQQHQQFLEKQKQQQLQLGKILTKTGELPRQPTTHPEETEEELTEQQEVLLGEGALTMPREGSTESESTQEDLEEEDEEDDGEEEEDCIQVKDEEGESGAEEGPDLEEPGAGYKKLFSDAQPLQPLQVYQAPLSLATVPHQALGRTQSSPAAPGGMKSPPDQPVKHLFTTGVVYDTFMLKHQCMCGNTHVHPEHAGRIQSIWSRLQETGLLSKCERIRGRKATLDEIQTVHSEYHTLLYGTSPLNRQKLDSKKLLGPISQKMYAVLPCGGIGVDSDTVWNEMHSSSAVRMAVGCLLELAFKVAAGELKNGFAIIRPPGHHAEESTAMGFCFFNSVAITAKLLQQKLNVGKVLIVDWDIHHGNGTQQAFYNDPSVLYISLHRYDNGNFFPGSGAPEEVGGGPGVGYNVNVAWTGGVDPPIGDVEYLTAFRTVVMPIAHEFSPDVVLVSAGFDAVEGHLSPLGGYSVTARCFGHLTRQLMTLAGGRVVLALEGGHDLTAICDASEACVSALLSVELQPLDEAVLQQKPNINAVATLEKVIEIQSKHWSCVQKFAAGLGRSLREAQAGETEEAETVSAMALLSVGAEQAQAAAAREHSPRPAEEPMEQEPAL
Muscarinic acetylcholine receptor M5 (Homo sapiens), sequence (P08912 whole entry): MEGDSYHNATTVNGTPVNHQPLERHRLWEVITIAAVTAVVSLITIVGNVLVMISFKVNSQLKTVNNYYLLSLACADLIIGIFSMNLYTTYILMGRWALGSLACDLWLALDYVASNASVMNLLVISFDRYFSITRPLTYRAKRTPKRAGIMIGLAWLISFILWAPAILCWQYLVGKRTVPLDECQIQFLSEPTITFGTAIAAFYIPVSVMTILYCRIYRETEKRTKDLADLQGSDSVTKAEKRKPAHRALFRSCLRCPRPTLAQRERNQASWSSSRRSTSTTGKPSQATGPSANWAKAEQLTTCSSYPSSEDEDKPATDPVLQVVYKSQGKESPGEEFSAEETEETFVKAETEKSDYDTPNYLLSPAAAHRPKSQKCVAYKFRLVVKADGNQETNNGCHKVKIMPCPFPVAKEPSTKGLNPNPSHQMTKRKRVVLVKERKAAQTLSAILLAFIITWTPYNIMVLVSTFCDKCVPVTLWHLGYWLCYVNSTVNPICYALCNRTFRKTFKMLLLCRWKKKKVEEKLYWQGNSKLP
Muscarinic acetylcholine receptor M3, sequence (P20309 whole entry, looked up): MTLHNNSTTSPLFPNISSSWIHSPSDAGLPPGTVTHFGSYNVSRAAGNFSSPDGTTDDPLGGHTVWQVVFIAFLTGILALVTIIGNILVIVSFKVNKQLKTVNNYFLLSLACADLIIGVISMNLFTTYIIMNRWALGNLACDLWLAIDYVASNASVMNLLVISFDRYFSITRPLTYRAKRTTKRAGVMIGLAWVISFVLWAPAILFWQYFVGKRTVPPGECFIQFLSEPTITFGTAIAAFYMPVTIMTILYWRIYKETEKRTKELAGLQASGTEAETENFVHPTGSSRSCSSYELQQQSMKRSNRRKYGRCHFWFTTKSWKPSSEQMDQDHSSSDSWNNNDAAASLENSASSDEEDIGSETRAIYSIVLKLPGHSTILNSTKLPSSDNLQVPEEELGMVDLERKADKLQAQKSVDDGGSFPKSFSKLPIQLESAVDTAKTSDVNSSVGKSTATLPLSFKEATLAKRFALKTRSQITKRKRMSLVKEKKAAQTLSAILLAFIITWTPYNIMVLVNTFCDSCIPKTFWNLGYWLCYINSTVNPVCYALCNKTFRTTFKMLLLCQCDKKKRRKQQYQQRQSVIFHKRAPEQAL

SMILES: C[C@H](CN1CCC[C@@H]1C)NC(=O)c1ccc(-c2noc(C(F)(F)F)n2)cc1
- IC50 (Cytochrome P450 2C19): > 50 µM
- IC50 (Histone deacetylase 5): 0.02 µM
- IC50 [1]: 10 µM
- Activity [2]: Non-Toxic
- inhibition [3]: > 80%
- inhibition [4]: > 80%
- IC50 [5]: > 29 µM
- inhibition [6]: > 80%
- fraction unbound [7]: 0.17
- IC50 (Histone deacetylase 8): 2 µM
- Activity [8]: Toxic
- solubility kinetic [9]: 166 µM (≈ 63.5 µg/mL)
- IC50 (Histone deacetylase 4): 0.01 µM
- IC50 (Cytochrome P450 3A4): > 50 µM
- Activity [10]: Non-Toxic
- Stabilty [11]: Stable
- Activity [12]: Non-Toxic
- Activity [13]: Non-Toxic
- Stabilty [14]: Stable
- Activity [15]: Non-Toxic
- inhibition [16]: > 50%
- IC50 [17]: 5 µM
- Activity [18]: Non-Toxic
- Activity [19]: Non-Toxic
- Activity [20]: Toxic
- IC50 (Cytochrome P450 2D6): > 50 µM
- Activity [21]: Non-Toxic

Source: ChEMBL document CHEMBL4680373, “Evaluation of 5-(Trifluoromethyl)-1,2,4-oxadiazole-Based Class IIa HDAC Inhibitors for Huntington's Disease” (ACS Med Chem Lett, 2021)
